Experimental findings from ChEMBL document CHEMBL4229391, “Divergent synthesis of thapsigargin analogs” (Bioorg Med Chem Lett, 2018) are described below.

What all share (type): cell-based
In assay [1] the test system is HeLa. The assay is described as follows: Inhibition of SERCA in human HeLa cells assessed as increase in cytosolic calcium level at 1.56 x 10^-7M measured over 300 secs by Fluo-4 NW dye based FLIPR analysis relative to control. A digest of the protocol:
(§1)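 HeLa cells were seeded at 25,000/well in MEM + 10% FBS and grown overnight at 37°C, 5% CO2. They were loaded with Fluo-4 NW (30 min at 37°C, then 30 min at RT). Compound was added in HBSS/20 mM HEPES, one point of a 10-point in-assay range (10 uM – 38 pM). Fluorescence (ex 470-495, em 515-575 nm) was read for 300 s. Peak signal was normalized to thapsigargin (=100%) and buffer (0.2% DMSO) controls.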

Assay [2] deals with HeLa. The assay is described as follows: Inhibition of SERCA in human HeLa cells assessed as increase in cytosolic calcium level at 2.50 x 10^-6M measured over 300 secs by Fluo-4 NW dye based FLIPR analysis relative to control. A digest of the protocol: as §1
Assay [3] relates to HeLa. The assay is described as follows: Inhibition of SERCA in human HeLa cells assessed as increase in cytosolic calcium level at 3.91 x 10^-8M measured over 300 secs by Fluo-4 NW dye based FLIPR analysis relative to control. A digest of the protocol: as §1
Assay [4] deals with HeLa. The assay can be described thus: Inhibition of SERCA in human HeLa cells assessed as increase in cytosolic calcium level at 6.25 x 10^-7M measured over 300 secs by Fluo-4 NW dye based FLIPR analysis relative to control. In a few lines:
as §1

Assay [5] has as its system HeLa. The assay can be described thus: Inhibition of SERCA in human HeLa cells assessed as increase in cytosolic calcium level at 9.77 x 10^-9M measured over 300 secs by Fluo-4 NW dye based FLIPR analysis relative to control. In a few lines: (§2)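 HeLa cells seeded at 25,000/well in MEM + 10% FBS and kept overnight at 37°C, 5% CO2. They were loaded with FLUO-4 NW (30 min 37°C, then 30 min RT) in HBSS/20 mM HEPES. Compounds were added from DMSO in a 10-point titration (in-assay 10 uM–38 pM). Fluorescence (ex 470-495, em 515-575 nm) was read 300 s. Signal maxima were normalized to thapsigargin (100%) and buffer/0.2% DMSO controls. Three independent runs in duplicate.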

Assay [6] has as its system HeLa. The assay can be described thus: Inhibition of SERCA in human HeLa cells assessed as increase in cytosolic calcium level at 3.81 x 10^-11M measured over 300 secs by Fluo-4 NW dye based FLIPR analysis relative to control. In a few lines: as §1
Assay [7] deals with HeLa. The assay is described as follows: Inhibition of SERCA in human HeLa cells assessed as increase in cytosolic calcium level at 1.00 x 10^-5M measured over 300 secs by Fluo-4 NW dye based FLIPR analysis relative to control. In a few lines:
as §1

Assay [8] has as its system HeLa. The assay is described as follows: Inhibition of SERCA in human HeLa cells assessed as increase in cytosolic calcium level at 6.10 x 10^-10M measured over 300 secs by Fluo-4 NW dye based FLIPR analysis relative to control. In a few lines: as §2
For assay [9], the system named is HeLa. The assay is described as follows: Inhibition of SERCA in human HeLa cells assessed as increase in cytosolic calcium level at 1.53 x 10^-10M measured over 300 secs by Fluo-4 NW dye based FLIPR analysis relative to control. In a few lines: as §2
For assay [10], the system named is HeLa. The assay can be described thus: Inhibition of SERCA in human HeLa cells assessed as increase in cytosolic calcium level at 2.44 x 10^-9M measured over 300 secs by Fluo-4 NW dye based FLIPR analysis relative to control. A digest of the protocol: as §2
Assay [11] in a line: Inhibition of SERCA in human HeLa cells assessed as increase in cytosolic calcium level measured over 300 secs by Fluo-4 NW dye based FLIPR analysis. A digest of the protocol: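 Fluo-4 NW-loaded HeLa cells (25,000/well, overnight culture in MEM/10% FBS) received 10-point titrations (10 uM – 38 pM in-assay) in HBSS/20 mM HEPES. Fluorescence was recorded for 300 s. Peak signals, normalized to thapsigargin and 0.2% DMSO buffer controls, were fitted to a log agonist-response model. The midpoint concentration is reported as IC50. Values are mean ± SD of three independent determinations, each run in duplicate.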

As to `C/C=C(/C)C(=O)O[C@H]1C(C)=C2[C@H]([C@@H]1OC(=O)CCCCC)[C@@](C)(OC(C)=O)C[C@H](OC(=O)CCC)[C@@]1(O)[C@H]2OC(=O)[C@@]1(C)O`, the inhibition in assay [1] was 64.9 to 94.4%; in assay [2] it was 91.1 to 105%; in [3] it was 5.8 to 30.7%; in [4], 90.8 to 104%; in assay [5], -2.2 to 7.9%; in [6] it was -2.5 to 2%. Also, the inhibition is 86.6 to 100% in assay [7], -4.6 to 4.1% in assay [8], -2.1 to 3.5% in assay [9] and -5.9 to 4.6% in assay [10]. The half-maximal inhibitory concentration (IC50) in assay [11] lay in the range of 73 to 90 nM.
With `C/C=C(/C)C(=O)O[C@H]1C(C)=C2[C@H]([C@@H]1OC(=O)CCCCCCC)[C@@](C)(OC(C)=O)C[C@H](OC(=O)CCC)[C@@]1(O)[C@H]2OC(=O)[C@@]1(C)O` [THAPSIGARGIN], the inhibition in assay [1] is 67.6 to 103%; in assay [2] it was 92.9 to 105%; in [3], 37.6 to 75.1%; in assay [4], 90.4 to 109%; in assay [5], -2.7 to 10.5%; in assay [6], -2.3 to 2.9%. For the same compound, the inhibition in [7] is 89 to 107%; in assay [8] it was -5 to 0.6%; in assay [9], -1.7 to 0.1%; in [10] it was -4.1 to 1.4%. For the same compound, in assay [11], the IC50 lay within 28.5 to 51 nM.
As to `CCCCCCCC(=O)O[C@H]1[C@H]2C(=C(C)[C@@H]1OC(=O)c1cccs1)[C@@H]1OC(=O)[C@@](C)(O)[C@@]1(O)[C@@H](OC(=O)CCC)C[C@]2(C)OC(C)=O`, the inhibition in assay [1] was 52.4 to 84.4%; in [2] it was 79.6 to 105%; in assay [3], -7.5 to 25.7%; in assay [4] it was 68.8 to 103%; in [6], -5.9 to 0.6%; in assay [7] it was 92.9 to 102%. For the same compound, the IC50 in [11] was in the range of 71.5 to 117 nM.
With `CCCCCCCC(=O)O[C@H]1[C@H]2C(=C(C)[C@@H]1OC(=O)CC(C)C)[C@@H]1OC(=O)[C@@](C)(O)[C@@]1(O)[C@@H](OC(=O)CCC)C[C@]2(C)OC(C)=O`, the inhibition in assay [2] is 72.4 to 91.7%; in [4], 40.2 to 84.1%; in [6], -8 to 21.4%; in [7], 89.7 to 96.6%. Moreover, the IC50 in [11] was 310 to 576 nM.
With `C/C=C(/C)C(=O)O[C@H]1C(C)=C2[C@H]([C@@H]1OC(=O)CCCCCCC)[C@@](C)(OC(C)=O)C[C@H](OC(=O)[C@@H](C)CC)[C@@]1(O)[C@H]2OC(=O)[C@@]1(C)O`, the inhibition is 6.2 to 40.9% in assay [1]; 91.1 to 109% in assay [2]; 2.9 to 27.6% in assay [3]; 88.4 to 101% in [4]; -1.3 to 3.8% in assay [5]; -2.2 to 2.4% in assay [6]. Besides, the inhibition in assay [7] is 89.4 to 110%; in assay [8], -3.2 to 2.2%; in assay [9] it was -4.2 to 2.5%; in assay [10], -1.6 to 2.8%. Further, in [11], the IC50 lay in the range of 220 to 298 nM.
Turning to `CCCCCCCC(=O)O[C@H]1[C@H]2C(=C(C)[C@@H]1OC(=O)c1sccc1C)[C@@H]1OC(=O)[C@@](C)(O)[C@@]1(O)[C@@H](OC(=O)CCC)C[C@]2(C)OC(C)=O`, the inhibition in assay [1] is 57 to 99.4%; in assay [2] it was 86.7 to 101%; in [3], -6.6 to 60.1%; in [4], 83.7 to 102%; in [5], -6.6 to 10%; in assay [6], -2.2 to 3.1%. For the same compound, the inhibition is 92 to 101% in assay [7], -4.2 to 0.8% in [8], -2.6 to 0.5% in assay [9] and -7.7 to 1.6% in [10]. For the same compound, the IC50 in [11] fell in the range of 30 to 119 nM.
With `CCCCCCCC(=O)O[C@H]1[C@H]2C(=C(C)[C@@H]1OC(=O)[C@H](C)CC)[C@@H]1OC(=O)[C@@](C)(O)[C@@]1(O)[C@@H](OC(=O)CCC)C[C@]2(C)OC(C)=O`, the inhibition was 71.9 to 87.8% in assay [1]; 88.1 to 106% in [2]; 8.1 to 45.8% in assay [3]; 91.7 to 104% in [4]; 1 to 7.1% in [5]; -0.7 to 2.6% in assay [6]. Besides, the inhibition is 87.4 to 108% in assay [7], -0.7 to 1.9% in assay [8], -4.3 to 1.5% in [9] and -1.6 to 3.6% in assay [10]. Besides, in [11], the 50% inhibitory concentration (IC50) was 57.7 to 104 nM.
As for `C/C=C(/C)C(=O)O[C@@H]1C[C@H]2C(=C1C)[C@@H]1OC(=O)[C@@](C)(O)[C@@]1(O)[C@@H](OC(=O)C=C(C)C)C[C@]2(C)OC(C)=O`, the inhibition was 12.1 to 55.6% in assay [1]; 87.1 to 102% in [2]; -1.7 to 10.7% in [3]; 65.5 to 94.1% in assay [4]; -4.7 to 4.6% in [5]; -2 to 1.7% in assay [6]. The inhibition in [7] was 92 to 102%; in assay [8], -3 to 3.3%; in assay [9], -3.3 to 2.6%; in assay [10], -3.4 to 4.1%. Also, the IC50 in assay [11] was 204 to 268 nM.
